Experimental findings from ChEMBL document CHEMBL1833926, “Bicyclic heteroaryl inhibitors of stearoyl-CoA desaturase: from systemic to liver-targeting inhibitors” (Bioorg Med Chem Lett, 2011) are described below.

Calls of active or inactive are those of the source. The calls are words filed in the database; no cut-off is given here.

For data set [1], the target named is T1, Acyl-CoA 6-desaturase (Homo sapiens) (UniProt O95864).
T1 sequence (whole entry): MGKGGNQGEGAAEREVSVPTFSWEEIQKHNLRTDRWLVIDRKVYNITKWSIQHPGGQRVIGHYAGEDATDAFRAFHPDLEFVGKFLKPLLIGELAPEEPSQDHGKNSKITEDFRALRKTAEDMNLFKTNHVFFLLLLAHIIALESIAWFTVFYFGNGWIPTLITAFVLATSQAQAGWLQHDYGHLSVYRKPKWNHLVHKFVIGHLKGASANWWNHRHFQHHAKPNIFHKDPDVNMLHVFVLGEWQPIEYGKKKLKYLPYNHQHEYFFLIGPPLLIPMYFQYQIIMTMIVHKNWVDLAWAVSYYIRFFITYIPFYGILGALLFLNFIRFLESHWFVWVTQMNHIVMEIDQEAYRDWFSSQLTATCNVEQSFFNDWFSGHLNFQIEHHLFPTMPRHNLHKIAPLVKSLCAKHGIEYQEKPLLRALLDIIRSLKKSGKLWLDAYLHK
Briefly: Inhibition of delta-6 desaturase.

The target in data set [2] is Acyl-CoA (8-3)-desaturase (Homo sapiens) (UniProt O60427). Briefly: Inhibition of delta-5 desaturase.
Acyl-CoA (8-3)-desaturase (Homo sapiens), sequence (O60427 whole entry, looked up): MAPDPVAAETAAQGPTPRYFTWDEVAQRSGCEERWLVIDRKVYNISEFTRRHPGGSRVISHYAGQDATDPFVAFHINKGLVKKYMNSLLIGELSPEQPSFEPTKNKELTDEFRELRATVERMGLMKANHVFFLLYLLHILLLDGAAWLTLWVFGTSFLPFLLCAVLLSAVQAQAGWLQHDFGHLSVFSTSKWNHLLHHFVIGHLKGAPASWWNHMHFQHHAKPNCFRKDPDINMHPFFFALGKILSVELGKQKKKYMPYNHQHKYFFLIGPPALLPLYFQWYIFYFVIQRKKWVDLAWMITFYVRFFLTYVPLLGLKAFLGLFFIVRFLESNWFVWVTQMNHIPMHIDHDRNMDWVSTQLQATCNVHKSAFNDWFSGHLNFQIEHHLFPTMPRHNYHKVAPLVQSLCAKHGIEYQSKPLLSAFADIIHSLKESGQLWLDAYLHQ
The next data set addresses T2, Stearoyl-CoA desaturase (Homo sapiens, UniProt O00767).
T2 sequence (O00767 whole entry): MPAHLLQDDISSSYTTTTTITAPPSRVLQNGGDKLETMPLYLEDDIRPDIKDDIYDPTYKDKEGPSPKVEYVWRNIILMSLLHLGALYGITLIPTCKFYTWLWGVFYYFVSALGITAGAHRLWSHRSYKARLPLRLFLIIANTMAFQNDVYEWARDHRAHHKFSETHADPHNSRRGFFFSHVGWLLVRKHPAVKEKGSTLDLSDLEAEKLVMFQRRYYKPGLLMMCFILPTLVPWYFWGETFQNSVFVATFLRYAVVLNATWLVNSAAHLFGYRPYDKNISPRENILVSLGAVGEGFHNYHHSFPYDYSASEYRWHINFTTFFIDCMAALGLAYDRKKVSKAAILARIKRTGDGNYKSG
Put plainly: Inhibition of SCD1 in human HepG2 cells. The class given is cell-based.

Data set [3] concerns the target T3, Acyl-CoA desaturase 1 (Rattus norvegicus, UniProt P07308).
T3 sequence (P07308 whole entry): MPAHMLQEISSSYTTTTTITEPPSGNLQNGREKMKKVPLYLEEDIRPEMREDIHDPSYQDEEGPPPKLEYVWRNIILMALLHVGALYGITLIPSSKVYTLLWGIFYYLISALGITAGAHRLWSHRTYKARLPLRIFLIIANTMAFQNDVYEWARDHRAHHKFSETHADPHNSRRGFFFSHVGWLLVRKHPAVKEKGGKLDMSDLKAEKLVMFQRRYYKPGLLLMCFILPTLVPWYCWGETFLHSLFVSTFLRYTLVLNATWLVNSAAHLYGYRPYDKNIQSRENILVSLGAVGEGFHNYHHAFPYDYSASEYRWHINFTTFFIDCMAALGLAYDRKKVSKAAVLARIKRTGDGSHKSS
Briefly: Inhibition of rat SCD1 in rat liver microsome.

Data set [4] is described as follows: AUC (0 to 24 hrs) in C57BL/6 mouse at 10 mg/kg, po. Format: ADME, organism-based, C57BL6. Details: time < 24 hr, dose 10 mg/kg, route oral. As to conditions: whole blood. The essentials:
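Oral gavage, 10 mg/kg in 0.5% methocel, to C57BL6 mice; whole blood exposure measured over 0–24 h as AUC.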

Data set [5] concerns HepG2. Briefly: Ratio of IC50 for SCD1 in human HepG2 cells to IC50 for SCD1 in rat Hep cells. Format: cell-based. An outline of the steps:
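Fold shift computed as hHepG2 whole-cell IC50 over rat hepatocyte IC50.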

A short description of data set [6]: Ratio of drug uptake in liver to adipose tissue in C57BL/6 mouse at 10 mg/kg, po after 6 hrs. Format: ADME, organism-based, C57BL6. Details: dose 10 mg/kg, route oral. The settings on record: in vivo. The essentials: (§1)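 Single oral dose of 10 mg/kg in 0.5% methocel given to C57BL6 mice on normal chow. Drug levels measured 6 h post-dose in liver, white adipose, skin and Harderian glands. Liver/tissue fold selectivity taken from these levels.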

Data set [7] can be described thus: Ratio of drug uptake in liver to skin in C57BL/6 mouse liver at 10 mg/kg, po after 6 hrs. Format: ADME, organism-based, C57BL6. Details: dose 10 mg/kg, route oral. The settings on record: in vivo. An outline of the steps: as §1
Data set [8] in a line: Ratio of drug uptake in liver to harderian glands in C57BL/6 mouse at 10 mg/kg, po after 6 hrs. The class given is ADME, organism-based, C57BL6. Details: dose 10 mg/kg, route oral. As to conditions: in vivo. An outline of the steps:
as §1

Data set [9] concerns the target T3, Acyl-CoA desaturase 1. Put plainly: Inhibition of SCD1 in rat Hep cells. The class given is cell-based. The essentials: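 Whole-cell SCD1 inhibition measured in rat hepatocytes, which express OATP transporters, in the presence of 10% fetal bovine serum; IC50 determined.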
Data set [10] concerns HepG2. Briefly: Ratio of IC50 for SCD1 in human HepG2 cells to IC50 for rat SCD1. Format: cell-based. An outline of the steps: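 Fold shift computed as hHepG2 whole-cell IC50 over the SCD1-induced rat liver microsomal enzyme IC50.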
The nature of data set [11]: Drug uptake in C57BL/6 mouse liver at 30 mg/kg, po after 3 hrs. The settings on record: read-out: Drug uptake. Format: ADME, organism-based, C57BL6. Details: dose 30 mg/kg, route oral. An outline of the steps:
(§2)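 Drug levels in liver and plasma measured in the mouse liver PD study. C57BL6 mice on a high carbohydrate diet received an oral dose in 0.5% methocel. Samples were taken 3 h post-dose, with livers harvested 2 h after iv [1-14C]-stearic acid tracer.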

For another data set, the system named is Mus musculus. Put plainly: Inhibition of SCD1 activity in high carbohydrate diet fed C57BL/6 mouse assessed as reduction in conversion of [1-14C]stearic acid to [1-14C]oleic acid at 30 mg/kg, po after 3 hrs. Format: functional. As to conditions: C57BL6, 3 h. The essentials:
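Mouse liver PD assay in C57BL6 mice on a high carbohydrate diet, n = 5/group. Compound given orally in 0.5% methocel. At 1 h, [1-14C]-stearic acid in 60% aqueous PEG 200 given iv. Livers harvested 2 h after tracer. Lipids hydrolyzed; SCD1 activity index = 14C-oleic/14C-stearic acid ratio.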

Data set [12] in a line: Plasma concentration in C57BL/6 mouse at 30 mg/kg, po after 3 hrs. The class given is ADME, organism-based, C57BL6. Details: dose 30 mg/kg, route oral. An outline of the steps: as §2

As for `FC(F)(F)c1ccccc1OC1CCN(c2ncnc3[nH]cnc23)CC1`, the inhibition result in data set [1] and in data set [2] was “inactive” each time.

Take `Fc1ccc(Br)c(OC2CCN(c3ncc4nc[nH]c4n3)CC2)c1`: the inhibition result in data set [1] and in data set [2] was “inactive” each time.

In general, IC50 refers to the midpoint of a concentration-inhibition curve. Higher therefore signals a need for much substance. Take `Nc1nc2cnc(N3CCC(Oc4cc(F)ccc4Br)CC3)nc2s1`: the inhibition result in [1] and in data set [2] was “inactive” in each case. Moreover, the IC50 against Stearoyl-CoA desaturase is 17 nM; on Acyl-CoA desaturase 1 [3], 1 nM.

In the case of `FC(F)(F)c1ccccc1OC1CCN(c2ncc3nc[nH]c3n2)CC1`, the inhibition result in [1] and in data set [2] was “inactive” in each case.

As for `FC(F)(F)c1ccccc1OC1CCN(c2ncnc3nc[nH]c23)CC1`, the results for the IC50 on Stearoyl-CoA desaturase and against Acyl-CoA desaturase 1 [3] were 48 nM and 10 nM, respectively.

Turning to `O=c1[nH]ccc2nc(N3CCC(Oc4ccccc4C(F)(F)F)CC3)sc12`, the inhibition result in data set [1] and in [2] was “inactive” each time. For the same molecule, the results for the IC50 on Stearoyl-CoA desaturase and at Acyl-CoA desaturase 1 [3] were 268 nM and 85 nM, respectively.

Regarding `Cc1ncc2sc(N3CCC(Oc4ccccc4C(F)(F)F)CC3)nc2n1`, the inhibition result in data set [1] and in data set [2] was “inactive” throughout. Besides, the IC50 at Stearoyl-CoA desaturase came out at 182 nM; on Acyl-CoA desaturase 1 [3], 54 nM.

The AUC(0-t) is the area under the concentration-time curve up to a stated or last time point. In the case of `NC(=O)c1cnc(N2CCN(C(=O)c3ccccc3C(F)(F)F)CC2)s1`, in data set [4], the AUC(0-t) at 24 h came to 11 µM·h.

As to `Fc1ccc(Br)c(OC2CCN(c3ncnc4nc[nH]c34)CC2)c1`, the values for the IC50 against Stearoyl-CoA desaturase and against Acyl-CoA desaturase 1 [3] were below 39 nM and 1 nM, respectively.

On to `Oc1nc2cnc(N3CCC(Oc4ccccc4C(F)(F)F)CC3)nc2[nH]1`, for which the inhibition result in data set [1] and in [2] was “inactive” each time.

On to `O=C(O)COc1nc2cnc(N3CCC(Oc4cc(F)ccc4Br)CC3)nc2s1`, for which the figures for the Ratio IC50 in the data set on HepG2 [5] and in the data set with HepG2 [10] were below 1 and 7, respectively. In addition, the Ratio in data set [6] came out at 173; in [7] it was 403; in data set [8], 3. Moreover, the IC50 worked out at 53 nM on Stearoyl-CoA desaturase, 7 nM at Acyl-CoA desaturase 1 [3] and 348 nM against Acyl-CoA desaturase 1 [9].

One may read the inhibition in vivo as the drop in the measured response relative to a control, in per cent. For `O=C(O)CNc1nc2cnc(N3CCC(Oc4cc(F)ccc4Br)CC3)nc2s1`, the Ratio IC50 amounted to 1 in the data set with HepG2 [5] and 42 with HepG2 [10]. The Ratio in data set [6] was 41; in data set [7] it was 145; in [8], 21. Also, the concentration for half-maximal inhibition (IC50) at Stearoyl-CoA desaturase came to 168 nM; on Acyl-CoA desaturase 1 [3], 4 nM; at Acyl-CoA desaturase 1 [9], 158 nM. Moreover, the results for the concentration at 3 h in data set [11] and in [12] were 4100 nM and 200 nM, respectively. Moreover, the inhibition in vivo at 30 mg/kg in the data set with Mus musculus came to 72%.
